Test results published in article PMC11068032 (Journal of medicinal chemistry, 2023).

Legend:
[1] = system: AR protein level in T98G cells; experiment: AR downregulation in T98G cells by Western blotting; type: cell-based, human; details: 100 nM, 12 h
Method in brief: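 Cells in 6-well plates treated with test compound or DMSO (T98G screens at 100 or 50 nM for 12 h). Lysed in RIPA with protease inhibitors (10 min on ice), spun at 10,000g for 10 min, protein by BCA. 50 µg resolved on 10% SDS-PAGE, transferred to PVDF, blocked 2 h in 5% milk/TBS-T. Anti-AR or anti-AR-V7 primary overnight at 4 °C, secondary 60 min at RT, chemiluminescence. Band gray values quantified.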

[2] = system: AR-overexpressed GBM cell lines U87 and T98G; type: cell-based, human; details: summary of Table 1
Method in brief: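 MTT assay in T98G and U87 cells kept in RPMI1640 or DMEM with 10% FBS and penicillin/streptomycin at 37 °C, 5% CO2. MTT 1 mg/mL for 2 h at 37 °C, formazan dissolved in DMSO, A570 read. Eight replicates; IC50 by nonlinear regression.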

| Structure (SMILES) | AR downregulation activity at 100 nM [1] | activity in GBM cell growth inhibition (SAR wording) [2] |
| --- | --- | --- |
| COc1ccc(OC)c(COc2cc(NC(=O)c3ccc(OC(F)(F)F)cc3)ccc2NS(C)(=O)=O)c1 [Compound 33, N-(3-((2,5-Dimethoxybenzyl)oxy)-4-(methylsulfonamido)phenyl)-4-(trifluoromethoxy)benzamide] | significant AR downregulation activity | – |
| COc1ccc(OC)c(COc2cc(NC(=O)c3ccc(NC(=O)COCC(=O)Nc4ccc(C(=O)Nc5ccc(NS(C)(=O)=O)c(OCc6cc(OC)ccc6OC)c5)cc4)cc3)ccc2NS(C)(=O)=O)c1 [Compound 42, 4,4′-((2,2′-Oxybis(acetyl))bis(azanediyl))bis(N-(3-((2,5-dimethoxybenzyl)oxy)-4-(methylsulfonamido)phenyl)benzamide)] | – | poor activity |
| COc1ccc(OC)c(COc2cc(NC(=O)COCC(=O)Nc3ccc(NS(C)(=O)=O)c(OCc4cc(OC)ccc4OC)c3)ccc2NS(C)(=O)=O)c1 [Compound 38, 2,2′-Oxybis(N-(3-((2,5-dimethoxybenzyl)oxy)-4-(methylsulfonamido)phenyl)acetamide)] | – | poor activity |
| CCCCCC(=O)Nc1ccc(NS(C)(=O)=O)c(OCc2cc(OC)ccc2OC)c1 [Compound 30, N-(3-((2,5-Dimethoxybenzyl)oxy)-4-(methylsulfonamido)phenyl)hexanamide] | – | lower activity |
| COc1ccc(OC)c(COc2cc(NC(=O)c3ccc([N+](=O)[O-])cc3)ccc2NS(C)(=O)=O)c1 [Compound 13, N-(3-((2,5-Dimethoxybenzyl)oxy)-4-(methylsulfonamido)phenyl)-4-nitrobenzamide] | significant AR downregulation activity | – |
| COc1ccc(OC)c(COc2cc(NC(=O)c3cccs3)ccc2NS(C)(=O)=O)c1 [Compound 35, N-(3-((2,5-Dimethoxybenzyl)oxy)-4-(methylsulfonamido)phenyl)thiophene-2-carboxamide] | significant AR downregulation activity | lower activity |
| COc1ccc(OC)c(COc2cc(NC(=O)CCCC(=O)Nc3ccc(NS(C)(=O)=O)c(OCc4cc(OC)ccc4OC)c3)ccc2NS(C)(=O)=O)c1 [Compound 37, N1,N5-Bis(3-((2,5-dimethoxybenzyl)oxy)-4-(methylsulfonamido)phenyl)glutaramide] | significant AR downregulation activity | poor activity |
| COc1ccc(OC)c(COc2cc(NC(=O)OCCOC(=O)Nc3ccc(NS(C)(=O)=O)c(OCc4cc(OC)ccc4OC)c3)ccc2NS(C)(=O)=O)c1 [Compound 39, Ethane-1,2-diylbis((3-((2,5-dimethoxybenzyl)oxy)-4-(methylsulfonamido)phenyl)carbamate)] | – | poor activity |
| COc1ccc(OC)c(COc2cc(NC(=O)c3ccc(SC)cc3)ccc2NS(C)(=O)=O)c1 [Compound 19, N-(3-((2,5-Dimethoxybenzyl)oxy)-4-(methylsulfonamido)phenyl)-4-(methylthio)benzamide] | significant AR downregulation activity | – |
| COc1ccc(OC)c(COc2cc(NC(=O)OCCOCCOCCOC(=O)Nc3ccc(NS(C)(=O)=O)c(OCc4cc(OC)ccc4OC)c3)ccc2NS(C)(=O)=O)c1 [Compound 40, (Ethane-1,2-diylbis(oxy))bis(ethane-2,1-diyl)bis((3-((2,5-dimethoxybenzyl)oxy)-4-(methylsulfonamido)phenyl)carbamate)] | – | poor activity |
| COc1ccc(OC)c(COc2cc(NC(=O)c3ccccc3C)ccc2NS(C)(=O)=O)c1 [Compound 34, N-(3-((2,5-Dimethoxybenzyl)oxy)-4-(methylsulfonamido)phenyl)-2-methylbenzamide] | significant AR downregulation activity | – |
| COc1ccc(OC)c(COc2cc(NC(=O)c3cccc(Br)c3)ccc2NS(C)(=O)=O)c1 [Compound 15, 3-Bromo-N-(3-((2,5-dimethoxybenzyl)oxy)-4-(methylsulfonamido)phenyl)benzamide] | significant AR downregulation activity | – |
